In ChEMBL document CHEMBL1144742, “Mithramycin analogues generated by combinatorial biosynthesis show improved bioactivity” (2008):

Columns and labels:
[1] = test system: MDA-MB-231; test: Induction of apoptosis in estrogen receptor negative human MDA231 cells at 20 uM after 24 hrs by TUNEL assay; assay type: functional
Procedure, shortened: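 ER-negative MDA-231 breast cancer cells, treated 24 h at 20 μM. Apoptosis read by TUNEL staining with confocal microscopy as percent TUNEL-positive cells. Baseline apoptosis of untreated cells used for normalization. Mean ± standard error of three independent experiments.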

[2] = test system: MCF7; test: Induction of apoptosis in estrogen receptor positive human MCF7 cells at 15 uM after 24 hrs by TUNEL assay; assay type: functional
Procedure, shortened: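 ER-positive MCF-7 breast cancer cells, exposed 24 h at 15 μM. Apoptotic cells scored by TUNEL labelling and confocal microscopy, expressed as percent TUNEL-positive, normalized against untreated baseline. Mean ± standard error from three independent experiments.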

Row | Compound | Activity [1] [%] | Activity [2] [%]
1 | CO[C@H](C(=O)[C@@H](O)[C@@H](C)O)[C@@H]1Cc2cc3cc(O[C@H]4C[C@@H](O[C@H]5C[C@@H](O)[C@H](O)[C@@H](C)O5)[C@H](O)[C@@H](C)O4)c(C)c(O)c3c(O)c2C(=O)[C@H]1O[C@H]1C[C@@H](O[C@H]2C[C@](C)(O)[C@H](O)[C@@H](C)O2)[C@H](O)[C@@H](C)O1 | 7.29 | 50.3
2 | CO[C@H](C(=O)[C@@H](O)[C@@H](C)O)[C@@H]1Cc2cc3cc(O[C@H]4C[C@@H](O[C@H]5C[C@@H](O)[C@H](O)[C@@H](C)O5)[C@H](O)[C@@H](C)O4)c(C)c(O)c3c(O)c2C(=O)[C@H]1O[C@H]1C[C@@H](O[C@H]2C[C@@H](O[C@H]3C[C@H](O)[C@H](O)[C@@H](C)O3)[C@@H](O)[C@@H](C)O2)[C@H](O)[C@@H](C)O1 | 63.6 | 64.8
3 | CO[C@H](C(=O)[C@@H](O)[C@@H](C)O)[C@@H]1Cc2cc3cc(O[C@H]4C[C@@H](O)[C@H](O)[C@@H](C)O4)c(C)c(O)c3c(O)c2C(=O)[C@H]1O[C@H]1C[C@@H](O[C@H]2C[C@@H](O[C@H]3C[C@](C)(O)[C@H](O)[C@@H](C)O3)[C@@H](O)[C@@H](C)O2)[C@H](O)[C@@H](C)O1 | 12.6 | 26.3
4 | CO[C@H](C(=O)[C@@H](O)[C@@H](C)O)[C@@H]1Cc2cc3cc(O[C@H]4C[C@@H](O[C@H]5C[C@@H](O)[C@H](O)[C@@H](C)O5)[C@H](O)[C@@H](C)O4)c(C)c(O)c3c(O)c2C(=O)[C@H]1O[C@H]1C[C@@H](O[C@H]2C[C@@H](O[C@H]3C[C@](C)(O)[C@H](O)[C@@H](C)O3)[C@@H](O)[C@H](C)O2)[C@H](O)[C@@H](C)O1 | 6.46 | 3.9
